Measurements published in ChEMBL document CHEMBL4732206, “Novel diaryl-2H-azirines: Antitumor hybrids for dual-targeting tubulin and DNA” (Eur J Med Chem, 2021).
pIC50: −log10 of the molar value. Calls of active or inactive are those of the source. The rule behind the calls is not given here.

Key:
Tubulin (Homo sapiens) = Tubulin (Homo sapiens) (UniProt P68371+Q9H4B7+P0DPH7+P68366+Q13509+Q71U36+P04350+Q3ZCM7+P07437+P68363+Q9BQE3+Q6PEY2+Q13885+Q9BVA1+Q9BUF5); assay: Inhibition of tubulin polymerization in human HeLa cells assessed as disorganisation of microtubule at 100 to 200 nM incubated for overnight by DAPI staining based immunofluorescence assay; assay type: cell-based; details: dose 100-200 nM
Procedure, shortened: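 HeLa cells were exposed overnight to a range of compound concentrations, with DMSO as the negative control. Cells were fixed in methanol, permeabilised with 0.1% Triton X-100 and blocked in 3% BSA for 1 h. They were probed with anti-α-tubulin monoclonal antibody overnight at 4 °C, then an Alexa 488 secondary antibody. Nuclei were stained with DAPI for 10 min at room temperature, and cells were imaged by confocal fluorescence microscopy.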

Jurkat [1] = assay: Induction of DNA damage in human Jurkat cells assessed as increase in DNA lesion incubated for 48 hrs by comet assay; assay type: functional, cell-based; details: dose 100-400 nM
Procedure, shortened: (§1)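 Jurkat cells were exposed to graded concentrations, MMC 200 nM positive control or DMSO for 48 h at 37 °C, with work done in darkness. Cells were embedded in LM agarose on comet slides and lysed for 2 h at 4 °C. Slides were unwound in 1 mM EDTA/200 mM NaOH for 30 min, electrophoresed at 25 V for 15 min, stained with ethidium bromide and imaged by fluorescence microscopy. Tail moment was scored.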

HeLa [2] = assay: Induction of apoptosis in human HeLa cells assessed as late apoptotic cells at 1 uM incubated for 48 hrs by annexin-V-FITC and PI staining based flow cytometry analysis (reference value: 0.23 %); assay type: functional
HeLa [3] = assay: Induction of cell cycle arrest in human HeLa cells assessed as upregulation of BubR1 protein expression at 0.8 to 3.2 uM by Western blot analysis; assay type: functional, cell-based; details: dose 0.8-3.2 µM
Procedure, shortened: (§2)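 HeLa cells were treated with graded concentrations or DMSO, washed in PBS and lysed. Protein was measured by BCA, separated by SDS-PAGE and transferred to PVDF. Membranes were blocked in 5% BSA/TBST, incubated with primary antibodies overnight at 4 °C, then with HRP secondary antibodies. Bands were detected by chemiluminescence.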

[4] = Inhibition of pig brain tubulin polymerization by spectrophotometry; parameters: species or system Sus scrofa
HeLa [5] = assay: Antiproliferative activity against human HeLa cells assessed as reduction in cell viability incubated for 48 hrs by MTT assay; assay type: functional, cell-based
Procedure, shortened: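 Cells were grown in DMEM with 10% FBS and penicillin/streptomycin at 37 °C and 5% CO2. They were seeded for 24 h, then treated with graded concentrations for 48 h. MTT (5 mg/mL) was added for a further 4 h at 37 °C. Formazan was dissolved in DMSO and absorbance read at 570 nm. IC50 was taken from the concentration-response curve.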

HeLa [6] = assay: Induction of apoptosis in human HeLa cells assessed as late apoptotic cells at 8 uM incubated for 48 hrs by annexin-V-FITC and PI staining based flow cytometry analysis (reference value: 0.23 %); assay type: functional
HeLa [7] = assay: Induction of cell cycle arrest in human HeLa cells assessed as upregulation of p-histone-H3 protein expression at 0.8 to 3.2 uM by Western blot analysis; assay type: functional, cell-based; details: dose 0.8-3.2 µM; procedure, shortened: as §2
HeLa [8] = assay: Induction of apoptosis in human HeLa cells assessed as viable cells at 2 uM incubated for 48 hrs by annexin-V-FITC and PI staining based flow cytometry analysis (reference value: 97.34 %); assay type: functional; details: read-out: Activity
HeLa [9] = assay: Induction of apoptosis in human HeLa cells assessed as necrotic cells at 8 uM incubated for 48 hrs by annexin-V-FITC and PI staining based flow cytometry analysis (reference value: 0.18 %); assay type: functional
HeLa [10] = assay: Inhibition of colony formation in human HeLa cells incubated for 48 hrs followed by replacement with fresh medium and further incubation for 7 to 10 days by gentian violet staining based assay; assay type: functional, cell-based; details: dose 0.5-8 µM
Procedure, shortened: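 HeLa cells in six-well plates were grown for 24 h at 37 °C, then treated with graded concentrations or DMSO for 48 h. Medium was replaced with fresh medium for a further 7–10 days. Colonies were stained with gentian violet for 30 min, washed with PBS and counted relative to control.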

Jurkat [11] = assay: Induction of DNA damage in human Jurkat cells at 100 to 400 nM incubated for 48 hrs by EB staining based analysis; assay type: functional, cell-based; details: dose 100-400 nM; procedure, shortened: as §1
A2780 = assay: Antitumor activity against human A2780 cells xenografted in Balb/c mouse assessed as reduction in tumor weight at 25 to 50 mg/kg administered every two days; assay type: functional, organism-based; details: dose 25-50 mg/kg
Procedure, shortened: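 Nude mice carried A2780 cells implanted in PBS in the right flank. When tumors reached 100 mm³, mice were randomized into four groups (n = 10): vehicle, 25 or 50 mg/kg test compound, and PTX 10 mg/kg. Dosing was every two days; vehicle was 10% castor oil and 10% DMSO in PBS. Volume (π/6 × length × width²) and body weight were measured by caliper and scale at each dose. Tumors were excised and weighed at the end.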

Jurkat [12] = assay: Induction of DNA damage in human Jurkat cells assessed as increase in tail moment at 100 to 400 nM incubated for 48 hrs by comet assay; assay type: functional, cell-based; details: dose 100-400 nM; procedure, shortened: as §1
HeLa [13] = assay: Induction of apoptosis in human HeLa cells assessed as early apoptotic cells at 1 uM incubated for 48 hrs by annexin-V-FITC and PI staining based flow cytometry analysis (reference value: 2.25 %); assay type: functional

With COc1ccc(C2N=C2c2cc(OC)c(OC)c(OC)c2)cc1F (stereo not given) the inhibition (Tubulin (Homo sapiens)) was “Active”, the Activity (Jurkat [1]) was “Dose-dependent effect” and the Activity (HeLa [2]) was 1.38%. For the same compound, the Activity (HeLa [3]) was “Active”, the pIC50 [4] was 5.48 and the pIC50 (HeLa [5]) was 6.06. The Activity (HeLa [6]) was 7.79%, the Activity (HeLa [7]) was “Active” and the viability at 2 µM (HeLa [8]) was 74.7%. The Activity (HeLa [9]) was 2.14%, the inhibition (HeLa [10]) was “Dose-dependent effect” and the Activity (Jurkat [11]) was “Active”. The Activity (A2780) was “Active”, the Activity (Jurkat [12]) was “Active” and the Activity (HeLa [13]) was 2.86%.
